# Reference: ChEMBL document CHEMBL4411332, “Deciphering the Role of Intramolecular Networking in Cholic Acid-Peptide Conjugates on the Lipopolysaccharide Surface in Combating Gram-Negative Bacterial Infections” (J Med Chem, 2019)
# Activity calls are given as the source filed them. No cut-off for these calls is given here.
# Key:
# Escherichia coli [1] = assay: Antibacterial activity against Escherichia coli by broth dilution assay; assay type: functional
# Outline: (§1)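 MIC99 by broth-dilution assay; antibacterial and culture details are in the Supporting Information.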
# Klebsiella pneumoniae [2] = assay: Antibacterial activity against Klebsiella pneumoniae by broth dilution assay; assay type: functional; outline: as §1
# Acinetobacter baumannii [3] = assay: Antibacterial activity against Acinetobacter baumannii by broth dilution assay; assay type: functional; outline: as §1
# [4] = Binding affinity to DPH-doped model gram negative bacterial membrane (LPS/DPPE/DMPG lipids) assessed as increase in membrane fluidity by fluorescence anisotrophy
# Outline: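 Vesicles of LPS, DPPE and DMPG doped with DPH were incubated with compound, and the change in DPH fluorescence anisotropy was recorded. Mean ± SD of three replicates, unpaired two-tailed t-test.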
# Lipopolysaccharide (LPS) [5] = assay: Displacement of dansyl-polymyxin B from LPS of bacterial cell membrane by fluorescence spectrophotometry; conditions: Bacteria
# Outline: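 Dansyl-polymyxin B–LPS complexes titrated with compound; rise in dansyl fluorescence from displacement measured. Mean ± SD of three replicates, unpaired two-tailed t-test.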
# Lipopolysaccharide (LPS) [6] = assay: Binding affinity to bacterial LPS by BODIPY-LPS based fluorescence assay; conditions: Bacteria
# Outline: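 BODIPY-conjugated LPS aggregates titrated with compound; fluorescence increase from aggregate disintegration recorded. Mean ± SD of three replicates, unpaired two-tailed t-test.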
# Cell membrane [7] = assay: Binding affinity to bacterial cell membrane assessed as Ka1 by SPR assay; assay type: cell membranes; conditions: Bacteria
# Outline: (§2)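 Surface plasmon resonance of compound binding to bacterial membranes. K1, K2 and overall KA were calculated from the sensorgrams. Average of three replicates.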
# Cell membrane [8] = assay: Binding affinity to bacterial cell membrane assessed as Kd1 by SPR assay; assay type: cell membranes; conditions: Bacteria; outline: as §2
# Cell membrane [9] = assay: Binding affinity to bacterial cell membrane assessed as K1 by SPR assay; assay type: cell membranes; conditions: Bacteria; outline: as §2
# Cell membrane [10] = assay: Binding affinity to bacterial cell membrane assessed as Kd2 by SPR assay; assay type: cell membranes; conditions: Bacteria; outline: as §2
# Cell membrane [11] = assay: Binding affinity to bacterial cell membrane assessed as K2 by SPR assay; assay type: cell membranes; conditions: Bacteria; outline: as §2
# Cell membrane [12] = assay: Binding affinity to bacterial cell membrane assessed as KA by SPR assay; assay type: cell membranes; conditions: Bacteria; outline: as §2
# Escherichia coli [13] = assay: Induction of membrane permeabilization in Escherichia coli at 8 uM after 40 mins by NPN-fluorescence based assay; assay type: organism-based; conditions: Cell membrane
# Outline: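 NPN-stained E. coli incubated with compound at 8 µM; outer-membrane permeabilization followed as NPN fluorescence over time. Average of three replicates.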
# Escherichia coli [14] = assay: Induction of membrane permeabilization in Escherichia coli at 8 uM after 30 mins DiSC2-fluorescence based assay; assay type: organism-based; conditions: Cell membrane
# Outline: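 DiSC2(5)-loaded E. coli treated at 8 µM; depolarization-driven fluorescence increase followed over time. Average of three replicates.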
# Escherichia coli [15] = assay: Induction of membrane permeabilization in Escherichia coli at 32 uM by propidium iodide uptake based FACS analysis; assay type: organism-based; conditions: Cell membrane
# Outline: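 E. coli treated at 32 µM, PI-stained, and PI-positive cells counted by flow cytometry. Mean ± SD of four replicates, unpaired two-tailed t-test.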
# Escherichia coli [16] = assay: Induction of membrane permeabilization in Escherichia coli in presence of 1.9 to 1000 ug/ml LPS by propidium iodide uptake based FACS analysis; assay type: organism-based; conditions: Cell membrane
# Outline: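 E. coli was treated with compound in the presence of graded LPS and stained with propidium iodide. The percentage of PI-positive cells was measured by flow cytometry.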
# Escherichia coli [17] = assay: Bactericidal activity against Escherichia coli assessed as reduction in colony forming units at 1 times MIC99 concentration after 6 hrs by fluorescent based time-kill assay; assay type: functional, organism-based
# Escherichia coli [18] = assay: Bactericidal activity against stationary form of Escherichia coli assessed as reduction in colony forming units by fluorescent based time-kill assay; assay type: functional, organism-based
# Escherichia coli [19] = assay: Bactericidal activity against persistent form of Escherichia coli assessed as reduction in colony forming units by fluorescent based time-kill assay; assay type: functional, organism-based
# Escherichia coli [20] = assay: Antibiofilm activity against Escherichia coli assessed as reduction in colony forming units after 24 hrs by crystal violet-based assay; assay type: functional, organism-based
# Escherichia coli [21] = assay: Antibiofilm activity against Escherichia coli assessed as reduction in colony forming units at 64 uM after 24 hrs by crystal violet-based assay relative to control; assay type: functional
# Escherichia coli [22] = assay: Antibiofilm activity against Escherichia coli assessed as reduction in biomass levels at 64 uM after 24 hrs by crystal violet-based assay relative to control; assay type: functional; set-up: scale not given: the % may be the effect or the level left
# Outline: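 Pre-formed E. coli biofilms treated 24 h with varying doses; biomass quantified by crystal violet staining relative to untreated. Mean ± SD of three replicates, unpaired two-tailed t-test.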
# Escherichia coli [23] = assay: Antibiofilm activity against Escherichia coli assessed as reduction in biomass levels after 24 hrs by SYT09-propidium iodide based confocal microscopy; assay type: functional, organism-based
# Outline: (§3)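 Treated E. coli biofilms stained with SYTO9 (all cells) and PI (dead cells) and imaged by confocal laser scanning microscopy. Biofilm thickness quantified against untreated. Mean ± SD of three replicates, unpaired two-tailed t-test.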
# Escherichia coli [24] = assay: Antibacterial activity against Escherichia coli isolate 6/23 infected in wound areas of BALB/c mouse assessed as reduction in colony forming units at 40 mg/kg dosed thrice daily for 4 days starting 6 hrs post infection and measured on day 5; assay type: functional, organism-based
# Escherichia coli [25] = assay: Antibacterial activity against Escherichia coli XEN 14 infected in wound areas of BALB/C mouse assessed as reduction in bacterial load at 40 mg/kg administered thrice daily for 4 days starting 6 hrs post infection and measured on day 5 by bioluminescence imaging analysis; assay type: functional, organism-based
# Escherichia coli [26] = assay: Antibacterial activity against Escherichia coli isolate 9/44 by broth dilution assay; assay type: functional
# Escherichia coli [27] = assay: Antibacterial activity against Escherichia coli isolate 9/203 by broth dilution assay; assay type: functional
# Escherichia coli [28] = assay: Antibacterial activity against Escherichia coli isolate 6/23 by broth dilution assay; assay type: functional
# Escherichia coli [29] = assay: Antibacterial activity against Escherichia coli isolate 6/27 by broth dilution assay; assay type: functional
# Escherichia coli [30] = assay: Antibacterial activity against Escherichia coli isolate 6/38 by broth dilution assay; assay type: functional
# Acinetobacter baumannii [31] = assay: Antibacterial activity against Acinetobacter baumannii isolate 4/307 by broth dilution assay; assay type: functional
# Acinetobacter baumannii [32] = assay: Antibacterial activity against Acinetobacter baumannii isolate 1/303 by broth dilution assay; assay type: functional
# Acinetobacter baumannii [33] = assay: Antibacterial activity against Acinetobacter baumannii isolate 5/321 by broth dilution assay; assay type: functional
# Acinetobacter baumannii [34] = assay: Antibacterial activity against Acinetobacter baumannii isolate 4/202 by broth dilution assay; assay type: functional
# Acinetobacter baumannii [35] = assay: Antibacterial activity against Acinetobacter baumannii isolate 5/412 by broth dilution assay; assay type: functional
# Klebsiella pneumoniae [36] = assay: Antibacterial activity against Klebsiella pneumoniae isolate 8/407 by broth dilution assay; assay type: functional
# Klebsiella pneumoniae [37] = assay: Antibacterial activity against Klebsiella pneumoniae isolate 8/307 by broth dilution assay; assay type: functional
# Klebsiella pneumoniae [38] = assay: Antibacterial activity against Klebsiella pneumoniae isolate 7/47 by broth dilution assay; assay type: functional
# Klebsiella pneumoniae [39] = assay: Antibacterial activity against Klebsiella pneumoniae isolate 12823 by broth dilution assay; assay type: functional
# [40] = Selectivity index, ratio of HC50 for human RBC to MIC99 for Escherichia coli; assay type: toxicity; conditions: human red blood cells (RBC), read-out: Selectivity Index
# [41] = Selectivity index, ratio of IC50 for human A549 cells to MIC99 for Escherichia coli; assay type: toxicity; conditions: read-out: Selectivity Index
# [42] = Critical micellar concentration of the compound; assay type: physicochemical
# Escherichia coli [43] = assay: Induction of membrane permeabilization in Escherichia coli by SYTO9-PI staining based fluorescence microscopy; assay type: organism-based; conditions: Cell membrane
# Escherichia coli [44] = assay: Induction of cell morphology changes in Escherichia coli at 8 uM by TEM assay; assay type: functional, organism-based
# Outline: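 E. coli treated at 8 µM, sampled at different times and imaged by transmission electron microscopy beside untreated cells.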
# Escherichia coli [45] = assay: Antimicrobial activity against compound-pre-treated Escherichia coli by broth dilution assay based drug resistance development assay; assay type: functional, organism-based
# Outline: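 E. coli pre-treated with compound, then MIC₉₉ redetermined by broth-dilution assay in four replicates; reported as fold change in MIC₉₉ relative to starting value to assess resistance development.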
# Escherichia coli [46] = assay: Ratio of antimicrobial activity against Escherichia coli using 10^12 CFU/ml bacterial inoculum by broth dilution assay to antimicrobial activity against Escherichia coli by broth dilution assay; assay type: functional
# Outline: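 MIC99 against E. coli was measured by broth dilution at a range of inoculum densities up to 10¹² CFU/mL, in four replicates. Results were expressed as fold change in MIC99 relative to the standard inoculum.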
# Escherichia coli [47] = assay: Antibiofilm activity against Escherichia coli after 24 hrs by propidium iodide uptake based FACS analysis; assay type: functional, organism-based
# Escherichia coli [48] = assay: Antibiofilm activity against Escherichia coli assessed as biofilm thickness after 24 hrs (reference value: >8 micrometer); assay type: functional; outline: as §3
# Escherichia coli [49] = assay: Induction of cell membrane disruption in Escherichia coli assessed as pore network disruption by SEM assay; assay type: functional, organism-based
# Escherichia coli [50] = assay: Induction of cell membrane disruption in Escherichia coli assessed as extracellular architecture disruption by SEM assay; assay type: functional, organism-based
# Escherichia coli [51] = assay: Antibiofilm activity against Escherichia coli isolate 6/23 exposed to compound-coated catheters assessed as reduction in colony forming units incubated for 3 days; assay type: functional, organism-based
# Escherichia coli [52] = assay: Antibiofilm activity against Escherichia coli isolate 6/23 infected in BALB/c mouse implanted subcutaneously with compound treated catheters followed by infection at incision site; assay type: functional, organism-based
# Escherichia coli [53] = assay: Bactericidal activity against Escherichia coli assessed as reduction in colony forming units at 4 times MIC99 concentration after 90 mins by fluorescent based time-kill assay
structure (smiles),measurement,setting,value
CC(C)[C@H](N)C(=O)NCC(=O)O[C@@H]1CC[C@@]2(C)[C@@H](C1)C[C@@H](OC(=O)CNC(=O)[C@@H](N)C(C)C)[C@@H]1[C@@H]2C[C@H](OC(=O)CNC(=O)[C@@H](N)C(C)C)[C@]2(C)[C@@H]([C@H](C)CCC(=O)OCc3ccccc3)CC[C@@H]12.Cl.Cl.Cl,MIC99,Escherichia coli [1],8 µM
same,MIC99,Klebsiella pneumoniae [2],16 µM
same,MIC99,Acinetobacter baumannii [3],16 µM
same,Activity,[4],Active
same,inhibition,Lipopolysaccharide (LPS) [5],Active
same,Activity,Lipopolysaccharide (LPS) [6],Active
same,K,Cell membrane [7],2.41 ×10⁴ /Ms
same,K,Cell membrane [8],6 ×10⁻² /s
same,K,Cell membrane [9],4.06 ×10⁵ /M
same,K,Cell membrane [10],4.19 ×10⁻⁵ /s
same,K,Cell membrane [11],2.39 ×10² /M
same,KA,Cell membrane [12],9.6 ×10⁷ /M
same,Activity,Escherichia coli [13],Active
same,Activity,Escherichia coli [14],Active
same,Activity,Escherichia coli [15],Active
same,Activity,Escherichia coli [16],inactive
same,Activity,Escherichia coli [17],inactive
same,Activity,Escherichia coli [18],Active
same,Activity,Escherichia coli [19],Active
same,Activity,Escherichia coli [20],Dose-dependent effect
same,log(activity),Escherichia coli [21],8
same,Activity,Escherichia coli [22],90%
same,Activity,Escherichia coli [23],Active
same,Activity,Escherichia coli [24],Active
same,Activity,Escherichia coli [25],Active
same,MIC99,Escherichia coli [26],8 µM
same,MIC99,Escherichia coli [27],8 µM
same,MIC99,Escherichia coli [28],8 µM
same,MIC99,Escherichia coli [29],4 µM
same,MIC99,Escherichia coli [30],4 µM
same,MIC99,Acinetobacter baumannii [31],16 µM
same,MIC99,Acinetobacter baumannii [32],16 µM
same,MIC99,Acinetobacter baumannii [33],4 µM
same,MIC99,Acinetobacter baumannii [34],8 µM
same,MIC99,Acinetobacter baumannii [35],4 µM
same,MIC99,Klebsiella pneumoniae [36],8 µM
same,MIC99,Klebsiella pneumoniae [37],8 µM
same,MIC99,Klebsiella pneumoniae [38],4 µM
same,MIC99,Klebsiella pneumoniae [39],8 µM
same,selectivity ratio,[40],6 to 7
same,selectivity ratio,[41],6 to 7
same,CMC,[42],> 100 µM
same,Activity,Escherichia coli [43],Active
same,Activity,Escherichia coli [44],Active
same,Activity,Escherichia coli [45],Active
same,Ratio,Escherichia coli [46],2
same,Activity,Escherichia coli [47],Active
same,Activity,Escherichia coli [48],3 um
same,Activity,Escherichia coli [49],Active
same,Activity,Escherichia coli [50],Active
same,Activity,Escherichia coli [51],Active
same,Activity,Escherichia coli [52],Active
same,Activity,Escherichia coli [53],Active
C[C@H](CCC(=O)OCc1ccccc1)[C@H]1CC[C@H]2[C@@H]3[C@H](OC(=O)CNC(=O)[C@@H](N)Cc4ccccc4)C[C@@H]4C[C@H](OC(=O)CNC(=O)[C@@H](N)Cc5ccccc5)CC[C@]4(C)[C@H]3C[C@H](OC(=O)CNC(=O)[C@@H](N)Cc3ccccc3)[C@]12C,MIC99,Escherichia coli [1],inactive
CSCC[C@H](N)C(=O)NCC(=O)O[C@@H]1CC[C@@]2(C)[C@@H](C1)C[C@@H](OC(=O)CNC(=O)[C@@H](N)CCSC)[C@@H]1[C@@H]2C[C@H](OC(=O)CNC(=O)[C@@H](N)CCSC)[C@]2(C)[C@@H]([C@H](C)CCC(=O)OCc3ccccc3)CC[C@@H]12,MIC99,Escherichia coli [1],8 to 128 µM
